# According to ChEMBL document CHEMBL3797028, “Novel S1P1 receptor agonists - Part 4: Alkylaminomethyl substituted aryl head groups” (Eur J Med Chem, 2016):
# How the values were obtained:
# [1] = target: Sphingosine 1-phosphate receptor 3 (Homo sapiens, UniProt Q99500); test: Agonist activity at human recombinant S1PR3 expressed in CHO cell membranes assessed as [35S]GTPgammaS binding preincubated for 30 mins followed by [35S]GTPgammaS addition measured after 1 hr by topcount analysis; format: functional
# Summary of the method: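 Membranes from CHO cells expressing recombinant human S1P1 or S1P3 were used. Buffer was 20 mM Hepes pH 7.4, 100 mM NaCl, 5 mM MgCl2, 0.1% fatty-acid-free BSA, 2.5% DMSO and 50 pM 35S-GTPgammaS. GDP was […] for S1P3. Compound was preincubated 30 min at rt, then incubated 1 h at rt with 35S-GTPgammaS. Bound label was collected by filtration and counted. Specific binding was taken against 10 uM S1P. EC50 was the 50%-of-specific-binding concentration, reported as the geometric mean of at least three independent duplicate runs.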
# [2] = Selectivity ratio of EC50 for human recombinant S1PR3 expressed in CHO cell membranes to EC50 for human recombinant S1PR1 expressed in CHO cell membranes; format: cell-based
# Summary of the method: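 Compound and membranes are pre-incubated 30 min at rt, then incubated 1 h at rt, filtered and counted. EC50 is the concentration giving 50% of S1P-defined specific binding, as the geometric mean of ≥3 independent duplicate runs. Ratio = EC50 S1PR3/EC50 S1PR1.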
# [3] = target: Sphingosine 1-phosphate receptor 1 (Homo sapiens, UniProt P21453); test: Agonist activity at human recombinant S1PR1 expressed in CHO cell membranes assessed as [35S]GTPgammaS binding preincubated for 30 mins followed by [35S]GTPgammaS addition measured after 1 hr by topcount analysis
# Sphingosine 1-phosphate receptor 1, sequence (P21453 whole entry): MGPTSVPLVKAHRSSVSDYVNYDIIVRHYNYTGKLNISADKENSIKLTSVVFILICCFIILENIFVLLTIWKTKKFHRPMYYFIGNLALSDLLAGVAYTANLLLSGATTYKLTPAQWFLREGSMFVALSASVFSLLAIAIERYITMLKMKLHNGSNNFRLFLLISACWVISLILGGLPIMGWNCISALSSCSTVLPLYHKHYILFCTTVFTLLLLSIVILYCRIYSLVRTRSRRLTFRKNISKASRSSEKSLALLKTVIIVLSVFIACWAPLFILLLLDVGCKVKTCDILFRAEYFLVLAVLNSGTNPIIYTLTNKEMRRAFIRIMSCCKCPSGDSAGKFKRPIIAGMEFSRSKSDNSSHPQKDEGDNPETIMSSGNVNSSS
# Sphingosine 1-phosphate receptor 3, sequence (Q99500 whole entry): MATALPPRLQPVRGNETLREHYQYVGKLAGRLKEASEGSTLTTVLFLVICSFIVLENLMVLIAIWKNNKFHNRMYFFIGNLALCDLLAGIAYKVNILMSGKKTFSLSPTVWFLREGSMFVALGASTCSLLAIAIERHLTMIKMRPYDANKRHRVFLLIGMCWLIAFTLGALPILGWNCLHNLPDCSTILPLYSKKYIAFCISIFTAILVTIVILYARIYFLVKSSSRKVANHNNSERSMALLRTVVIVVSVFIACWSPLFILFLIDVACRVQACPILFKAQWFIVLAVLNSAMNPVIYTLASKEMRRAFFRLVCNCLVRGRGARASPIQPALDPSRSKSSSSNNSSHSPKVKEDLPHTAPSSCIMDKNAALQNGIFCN
Compound,EC50 [1] [nM],EC50 [3] [nM],Ratio EC50 [2]
CCc1cc(-c2noc(-c3cc(C)c(CNC)s3)n2)cc(C)c1OC[C@@H](O)CNC(=O)CO,> 10000,14,> 714
CCc1cc(-c2noc(-c3cc(C)c(CN(C)CC)s3)n2)cc(C)c1OC[C@@H](O)CNC(=O)CO,150,1.3,115
CCc1cc(-c2noc(-c3ccc(CNC(C)C)s3)n2)cc(C)c1OC[C@@H](O)CNC(=O)CO,> 10000,203,> 49
CCCN(C)Cc1cc(-c2nc(-c3cc(C)c(OC[C@@H](O)CNC(=O)CO)c(CC)c3)no2)ccc1C,4300,305,14
CCc1cc(-c2noc(-c3cc(C)nc(CN(CC)CC)c3)n2)cc(C)c1OC[C@@H](O)CNC(=O)CO,8100,45,180
CCc1cc(-c2noc(-c3ccc(CN(C)CC)s3)n2)cc(C)c1OC[C@@H](O)CNC(=O)CO,4600,6.8,676
CCc1cc(-c2noc(-c3cc(CN(C)CC(C)C)cc(C(C)C)c3)n2)cc(C)c1OC[C@@H](O)CNC(=O)CO,1.4,1.1,< 2
CCc1cc(-c2noc(-c3ccc(C)c(CN(C)CC)c3)n2)cc(C)c1OC[C@@H](O)CNC(=O)CO,9000,285,32
CCc1cc(-c2noc(-c3sc(CN(C)CC(C)C)c(C)c3C)n2)cc(C)c1OC[C@@H](O)CNC(=O)CO,2300,55,42
CCc1cc(-c2nc(-c3cc(C)c(OC[C@@H](O)CNC(=O)CO)c(CC)c3)no2)ccc1CN(CC)CC,210,1,210
CCc1cc(-c2noc(-c3ccc(CN(C)C)c(C)c3)n2)cc(C)c1OC[C@@H](O)CNC(=O)CO,3200,–,–
CCCN(C)Cc1sc(-c2nc(-c3cc(C)c(OC[C@@H](O)CNC(=O)CO)c(CC)c3)no2)c(C)c1C,370,14,26
CCc1cc(CN(C)CC(C)C)cc(-c2nc(-c3cc(C)c(OC[C@@H](O)CNC(=O)CO)c(CC)c3)no2)c1,8,1.1,7
CCCCN(C)Cc1ccc(-c2nc(-c3cc(C)c(OC[C@@H](O)CNC(=O)CO)c(CC)c3)no2)cc1C,350,5.3,66

# The next lines start with results.
EC50 [1] [nM],EC50 [3] [nM],Compound,Ratio EC50 [2]
120,0.6,CCCN(C)Cc1sc(-c2nc(-c3cc(C)c(OC[C@@H](O)CNC(=O)CO)c(CC)c3)no2)cc1C,200
1400,20,CCc1cc(-c2noc(-c3cc(C)c(CNCC(C)C)s3)n2)cc(C)c1OC[C@@H](O)CNC(=O)CO,70
1500,4.3,CCCCN(C)Cc1cc(-c2nc(-c3cc(C)c(OC[C@@H](O)CNC(=O)CO)c(CC)c3)no2)cc(C)n1,349
2900,310,CCCCN(C)Cc1cc(-c2nc(-c3cc(C)c(OC[C@@H](O)CNC(=O)CO)c(CC)c3)no2)ccc1C,9
–,110,CCc1cc(-c2noc(-c3cc(C)nc(CN(CC)CC)c3)n2)cc(C)c1OC[C@@H](O)CO,–
> 10000,190,CCc1cc(-c2noc(-c3cccc(CNC)c3)n2)cc(C)c1OC[C@@H](O)CNC(=O)CO,> 53
> 10000,270,CCc1cc(-c2noc(-c3ccc(CNCC(C)C)c(C)c3)n2)cc(C)c1OC[C@@H](O)CNC(=O)CO,> 37
> 10000,160,CCc1cc(-c2noc(-c3ccc(CN(C)C)cc3)n2)cc(C)c1OC[C@@H](O)CNC(=O)CO,> 62
> 10000,40,CCc1cc(-c2noc(-c3cc(C)nc(CN(C)C)c3)n2)cc(C)c1OC[C@@H](O)CNC(=O)CO,> 250
380,4.1,CCCN(C)Cc1cc(C)cc(-c2nc(-c3cc(C)c(OC[C@@H](O)CNC(=O)CO)c(CC)c3)no2)c1,93
> 10000,155,CCc1cc(-c2noc(-c3cc(C)c(CN(C)CCN(C)C)s3)n2)cc(C)c1OC[C@@H](O)CNC(=O)CO,> 64
1200,97,CCc1cc(-c2noc(-c3ccc(C)c(CN(C)CC(C)C)c3)n2)cc(C)c1OC[C@@H](O)CNC(=O)CO,12
